Test results reported in ChEMBL document CHEMBL4828728, “Antiplasmodial 2-thiophenoxy-3-trichloromethyl quinoxalines target the apicoplast of Plasmodium falciparum” (Eur J Med Chem, 2021).
Calls of active or inactive are those of the source. The calls are words filed in the database; no cut-off is given here.

Key:
[1] = Selectivity index, ratio of CC50 for cytotoxicity against human HepG2 cells to EC50 for antiplasmodial activity against multidrug-resistant Plasmodium falciparum K1 infected in human erythrocytes; assay type: toxicity, cell-based; conditions: read-out: Ratio CC50/EC50
[2] = system: Plasmodium falciparum; assay: Antiplasmodial activity against multidrug-resistant Plasmodium falciparum K1 infected in human erythrocytes assessed as reduction in parasite growth incubated for 72 hrs by SYBR green I fluorescence based assay; assay type: functional, organism-based; conditions: K1, Erythrocyte
[3] = system: Plasmodium falciparum; assay: Inhibition of apicoplast development in Plasmodium falciparum 3D7 assessed as delayed death phenotype at 0.3 uM measured during 48 hrs of three cycles of parasite development by SYBR green I based fluorescence assay; assay type: functional, organism-based
How it was run: (§1)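 3D7 cultures held at 0.3 μM or DMSO across three 48 h cycles, diluted 1/10 each cycle. At 48, 96 and 144 h, aliquots were lysed in SYBR Green I buffer (Tris pH 7.5, EDTA, saponin, Triton X-100) for 1 h at room temperature in the dark. Fluorescence read at 485/538 nm; growth expressed as treated/untreated ratio, n=3, SD.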

[4] = Cytotoxicity against human HepG2 cells assessed as reduction in cell viability measured after 72 hrs by MTT assay; assay type: cell-based
How it was run: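 HepG2 in MEM with 10% FBS, 5×10³ cells/well; 24 h attachment, then serial dilutions (DMSO <0.5% final) for 72 h at 37 °C, wells checked for precipitate. MTT 0.5 mg/mL for 2 h, formazan in DMSO, A570 with 630 nm reference. Viability versus untreated; doxorubicin positive control; CC50 from dose-response curve, triplicates, mean of three independent experiments.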

[5] = Aqueous solubility of the compound; assay type: physicochemical; conditions: buffer
[6] = Aqueous solubility of the compound assessed as precipitation of the compound at >1.9 uM; assay type: physicochemical; conditions: buffer
[7] = system: Plasmodium falciparum; assay: Antiplasmodial activity against Plasmodium falciparum 3D7; assay type: functional, organism-based
[8] = system: Plasmodium falciparum; assay: Inhibition of apicoplast development in Plasmodium falciparum 3D7 assessed as reduction in parasite growth at 0.3 uM measured during 48 hrs of first cycle of parasite development by SYBR green I based fluorescence assay; assay type: functional, organism-based; how it was run: as §1
[9] = Cytotoxicity against African green monkey Vero cells assessed as reduction in cell viability measured after 48 hrs by MTT assay; assay type: cell-based; conditions: chlorocebus sabaeus
How it was run: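 Vero cells in MEM with 10% FBS; 5×10³ cells/well, 24 h attachment, then compound dilutions (DMSO <0.5% final) for 48 h at 37 °C. Precipitate check, MTT 0.5 mg/mL 2 h, DMSO solubilization, A570/630. Viability relative to untreated; doxorubicin control; CC50 from dose-response, triplicates, mean of three independent experiments.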

[10] = system: Plasmodium falciparum; assay: Inhibition of apicoplast biogenesis in Plasmodium falciparum 3D7 assessed as loss of apicoplast at 0.3 uM measured after 48 hrs by DAPI/TPT staining based epifluorescence microscopic analysis; assay type: functional, organism-based
How it was run: (§2)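 Sorbitol-synchronized (5%) 3D7 blood-stage cultures expressing HA-tagged TPT, grown in RPMI-HEPES with 5% AlbuMAX II, 2% hematocrit, 1% O2/5% CO2, 37 °C; exposed 48 h to 0.3 μM or DMSO. Fixed in 4% PFA/0.0075% glutaraldehyde, Triton-permeabilized, stained with anti-HA plus Alexa 488 secondary and DAPI; imaged by epifluorescence with DIC.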

[11] = Genotoxicity in human HepG2 cells assessed as induction of alkali labile sites at 28 uM measured after 2 to 72 hrs by alkali comet assay; assay type: cell-based; conditions: hepg2, 28 µM, time 2-72 hrs
How it was run: (§3)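 HepG2 (passage 11-15, EMEM with 10% FBS) exposed to 5.6 or 28 μM for 2 h or 72 h; vehicle 0.5% DMSO; 1 mM MMS 2 h positive control. Alkaline comet: lysis pH 10 at 4 °C 1 h, unwinding 40 min at pH >13, electrophoresis 1 V/cm 20 min. DAPI staining, % tail DNA; median of 50 comets per duplicate gel, mean of three experiments ±SD.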

[12] = system: Plasmodium falciparum; assay: Inhibition of apicoplast biogenesis in Plasmodium falciparum 3D7 assessed as reduction in apicoplast development, elongation and branching at 0.3 uM measured after 48 hrs by DAPI/TPT staining based epifluorescence microscopic analysis; assay type: functional, organism-based; how it was run: as §2
[13] = system: Plasmodium falciparum; assay: Inhibition of apicoplast development in hepatic stage of Plasmodium falciparum NF135 infected in human hepatocytes assessed as proportion of schizonts with partial and complete alteration of apicoplast signal at 30 uM incubated for 3 hrs with daily replacement of fresh medium containing compound until day 6 post infection by confocal microscopy; assay type: functional; design: scale not given: the % may be the effect or the level left; conditions: time 6 day
How it was run: (§4)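 Primary human hepatocytes infected with NF135 sporozoites (30,000/well), drug present from infection, washed at 3 h and renewed daily until fixing at day 6 (4% PFA). Apicoplast stained with anti-ACP antibody, parasites with anti-HSP70, DNA with DAPI, imaged by confocal microscopy. 100 parasites scored as normal or partially/completely altered apicoplast, given as percentage distribution.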

[14] = system: Plasmodium falciparum; assay: Antiplasmodial activity against Plasmodium falciparum NF135 sporozoites infected in human hepatocytes assessed as reduction in parasite size without affecting parasite number incubated for 3 hrs with daily replacement of fresh medium containing compound until day 6 post infection by fluorescence microscopic analysis; assay type: functional, organism-based; conditions: Hepatocyte, time 6.0 day
How it was run: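 Cryopreserved primary human hepatocytes seeded at 80,000/well on collagen I in supplemented William's E, then infected with 30,000 NF135 sporozoites/well from A. stephensi salivary glands. Plates centrifuged 10 min, serial drug dilutions added at infection, washed at 3 h, drug medium renewed daily. Fixed day 6 in 4% PFA, EEFs stained with anti-HSP70 plus DAPI, counted by fluorescence microscopy or high-content imaging.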

[15] = system: Plasmodium falciparum; assay: Antiplasmodial activity against Plasmodium falciparum 3D7 assessed as reduction in parasite development by measuring defect in parasite replication at 0.3 uM measured after 48 hrs by DAPI/TPT staining based epifluorescence microscopic analysis; assay type: functional, organism-based; how it was run: as §2
[16] = Cytotoxicity against CHO cells assessed as reduction in cell viability measured after 24 hrs by MTT assay; assay type: cell-based, Cricetulus griseus; conditions: chinese hamster
How it was run: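 CHO cells grown in RPMI with 10% FBS; 5×10³ cells/well, 24 h attachment, then compound dilutions (DMSO <0.5% final) for 24 h at 37 °C. Precipitate check, MTT 0.5 mg/mL 2 h, DMSO solubilization, A570/630. Percent viability against untreated; doxorubicin control; CC50 from dose-response, triplicates, mean of three independent experiments.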

[17] = system: Plasmodium falciparum; assay: Antiplasmodial activity against Plasmodium falciparum 3D7 assessed as reduction in parasite development by measuring enriched culture in mid trophozite parasites at 0.3 uM measured after 48 hrs by DAPI/TPT staining based epifluorescence microscopic analysis; assay type: functional, organism-based; how it was run: as §2
[18] = Genotoxicity in human HepG2 cells assessed as induction of DNA strand breaks at 5.6 uM measured after 2 to 72 hrs by alkali comet assay; assay type: cell-based; conditions: hepg2, 5.6 µM, time 2-72 hrs; how it was run: as §3
[19] = Genotoxicity in human HepG2 cells assessed as induction of alkali labile sites at 5.6 uM measured after 2 to 72 hrs by alkali comet assay; assay type: cell-based; conditions: hepg2, 5.6 µM, time 2-72 hrs; how it was run: as §3
[20] = system: Plasmodium falciparum; assay: Inhibition of apicoplast development in hepatic stage of Plasmodium falciparum NF135 infected in human hepatocytes assessed as condensation of apicoplast protein ACP signal incubated for 3 hrs with daily replacement of fresh medium containing compound until day 6 post infection by confocal microscopy; assay type: functional, organism-based; conditions: time 6.0 day; how it was run: as §4
[21] = Genotoxicity in human HepG2 cells assessed as induction of DNA strand breaks at 28 uM measured after 2 to 72 hrs by alkali comet assay; assay type: cell-based; conditions: hepg2, 28 µM, time 2-72 hrs; how it was run: as §3
[22] = Toxicity in human hepatocytes assessed as reduction in nuclei number up to 30 uM by microscopic analysis; assay type: cell-based, Hepatocyte
How it was run: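 Cryopreserved primary human hepatocytes, 80,000 per collagen-coated well in William's E medium, inoculated with 30,000 NF135 sporozoites/well and centrifuged. Serial drug dilutions added with sporozoites, renewed daily until 4% PFA fixation at day 6. Stained with anti-HSP70 and DAPI; hepatocyte nuclei counted across scanned microscopic fields, treated versus control.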

SMILES	selectivity ratio [1]	EC50 [2] [µM]	CC50 at 72 h [4] [µM]	solubility [5]	also measured
Clc1ccc(Sc2nc3ccccc3nc2C(Cl)(Cl)Cl)cc1	77.2	0.5	–	–	–
Cc1nc2ccccc2nc1Sc1ccccc1	–	> 50	> 25	–	Activity [3]: inactive
FC(F)(F)c1nc2ccccc2nc1Sc1ccccc1	–	> 50	> 50	–	–
Clc1ccccc1Sc1nc2ccccc2nc1C(Cl)(Cl)Cl	73.8	0.5	36.9	Soluble	–
C[C@H]1c2cccc(O)c2C(=O)C2=C(O)[C@]3(O)C(=O)C(C(N)=O)=C(O)[C@@H](N(C)C)[C@@H]3[C@@H](O)[C@@H]21 [DOXYCYCLINE]	3.3	6	–	–	–
COc1ccc(Sc2nc3ccccc3nc2C(Cl)(Cl)Cl)cc1	> 3	0.65	> 1.9	–	solubility [6]: Insoluble
COc1ccc(Cl)c(Sc2nc3ccccc3nc2C(Cl)(Cl)Cl)c1	127	0.46	58.4	Soluble	–
Fc1ccccc1Sc1nc2ccccc2nc1C(Cl)(Cl)Cl	127	0.32	40.5	Soluble	–
O=[N+]([O-])c1ccc(Sc2nc3ccccc3nc2C(Cl)(Cl)Cl)cc1	79.6	0.25	19.9	Soluble	–
Oc1cc(Cl)ccc1Oc1ccc(Cl)cc1Cl [TRICLOSAN]	–	–	–	–	EC50 [7]: 1.55 µM
ClC(Cl)(Cl)c1nc2ccccc2nc1Sc1ccccc1	175	0.32	56	Soluble	Activity [8]: Active; Activity [3]: Active; CC50 at 48 h [9]: 63.5 µM; inhibition [10]: Active; Activity [11]: Non-Toxic; inhibition [12]: Active; Activity [13]: 93%; Activity [14]: Dose-Dependent Effect; Activity [15]: Active; CC50 at 24 h [16]: 58.5 µM; Activity [17]: Active; Activity [18]: Non-Toxic; Activity [19]: Non-Toxic; inhibition [20]: Active; Activity [21]: Non-Toxic; Activity [22]: Non-Toxic
Clc1cccc(Sc2nc3ccccc3nc2C(Cl)(Cl)Cl)c1	93.4	0.41	38.3	Soluble	–
O=C1C(O)=C([C@H]2CC[C@H](c3ccc(Cl)cc3)CC2)C(=O)c2ccccc21 [ATOVAQUONE]	–	0.001	> 15.6	–	–
